Values belong to the compound of their own block, whether it stands above or below them.
Columns and labels:
HDAC2 [1] = target: T1, HDAC2 (Homo sapiens, UniProt Q92769); assay: In vitro HDACs inhibition fluorescence assay, HDAC2; assay type: biochemical; conditions: preincubation 15, 30, 60, 90 min
How it was run: (§1)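 Recombinant HDAC enzyme is preincubated with serial test-compound concentrations at 30 °C for 15, 30, 60 or 90 min. Boc-Lys(acetyl)-AMC is added for 2 h at 30 °C. The reaction is stopped with a trypsin/trichostatin A developer, and fluorescence is read after 30 min (ex 360/em 460 nm). Inhibition is taken relative to control wells, and IC50 comes from a variable-slope log(inhibitor)–normalized response fit.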

HDAC3 [2] = target: T2, HDAC3 (Homo sapiens, UniProt O15379); assay: Recombinant HDAC Vmax study; assay type: biochemical; conditions: 2 h preincubation
How it was run: (§2)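 Recombinant human HDAC is incubated with inhibitor dilutions in HDAC buffer for 2 h at 30 °C. Serially diluted Boc-Lys(acetyl)-AMC is then added. After 2 h, the reaction is quenched with trypsin (5 mg/mL) plus 1 μM TSA solution, and fluorescence is read at 360/460 nm. Vmax and Km come from a Michaelis–Menten fit, and Lineweaver–Burk double-reciprocal plots are derived from them.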

HDAC3 [3] = target: T2, HDAC3; assay: In vitro HDACs inhibition fluorescence assay, HDAC3; assay type: biochemical; conditions: preincubation 15, 30, 60, 90 min
HDAC1 [4] = target: T3, HDAC1 (Homo sapiens, UniProt Q13547); assay: In vitro HDACs inhibition fluorescence assay, HDAC1; assay type: biochemical; conditions: preincubation 15, 30, 60, 90 min
How it was run: as §1

HDAC2 [5] = target: T1, HDAC2; assay: Recombinant HDAC Vmax study; assay type: biochemical; conditions: 2 h preincubation
How it was run: as §2

HDAC1 [6] = target: T3, HDAC1; assay: Recombinant HDAC Vmax study; assay type: biochemical; conditions: 2 h preincubation
MV4-11 cells [7] = assay: Cell cycle analysis in MV4-11 cells; assay type: cell-based; conditions: MV4-11, 24 h
How it was run: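 MV4-11 cells plated at 1,500,000 per well in six-well plates, grown 12 h, then exposed to test compound for 24 h. Cells were PBS-washed, fixed overnight at 4 °C in cold 75% ethanol, and washed twice in cold PBS. They were RNase A-treated at 37 °C for 30 min, stained with 50 μg/mL propidium iodide (30 min, 4 °C), and analysed by flow cytometry. Representative of n ≥ 2 experiments.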

MV4-11 cells [8] = assay: Western blot analysis in MV4-11 cells; assay type: cell-based; conditions: for Level of HDAC6: ≥0.5 μM 13e or 5 μM SAHA
How it was run: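 MV4-11 cells (1,500,000/well) are grown 12 h, then treated with test compound, mainly for 24 h (0.25–2 μM; 5 μM SAHA as reference). For p53, 0.5 μM is given for 6 or 12 h, and bortezomib is co-treated for 6 h. Cells are lysed in RIPA, sonicated, centrifuged, BCA-normalized, and run on 4–12% Bis-Tris gels. Blots are probed overnight at 4 °C with primary antibodies (1/1000), with actin as loading control (n ≥ 2).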

APN/CD13 = target: T4, APN/CD13 (Sus scrofa, UniProt P15145); assay: CD13 inhibition assay; assay type: biochemical, porcine
T4 sequence (P15145 1-963): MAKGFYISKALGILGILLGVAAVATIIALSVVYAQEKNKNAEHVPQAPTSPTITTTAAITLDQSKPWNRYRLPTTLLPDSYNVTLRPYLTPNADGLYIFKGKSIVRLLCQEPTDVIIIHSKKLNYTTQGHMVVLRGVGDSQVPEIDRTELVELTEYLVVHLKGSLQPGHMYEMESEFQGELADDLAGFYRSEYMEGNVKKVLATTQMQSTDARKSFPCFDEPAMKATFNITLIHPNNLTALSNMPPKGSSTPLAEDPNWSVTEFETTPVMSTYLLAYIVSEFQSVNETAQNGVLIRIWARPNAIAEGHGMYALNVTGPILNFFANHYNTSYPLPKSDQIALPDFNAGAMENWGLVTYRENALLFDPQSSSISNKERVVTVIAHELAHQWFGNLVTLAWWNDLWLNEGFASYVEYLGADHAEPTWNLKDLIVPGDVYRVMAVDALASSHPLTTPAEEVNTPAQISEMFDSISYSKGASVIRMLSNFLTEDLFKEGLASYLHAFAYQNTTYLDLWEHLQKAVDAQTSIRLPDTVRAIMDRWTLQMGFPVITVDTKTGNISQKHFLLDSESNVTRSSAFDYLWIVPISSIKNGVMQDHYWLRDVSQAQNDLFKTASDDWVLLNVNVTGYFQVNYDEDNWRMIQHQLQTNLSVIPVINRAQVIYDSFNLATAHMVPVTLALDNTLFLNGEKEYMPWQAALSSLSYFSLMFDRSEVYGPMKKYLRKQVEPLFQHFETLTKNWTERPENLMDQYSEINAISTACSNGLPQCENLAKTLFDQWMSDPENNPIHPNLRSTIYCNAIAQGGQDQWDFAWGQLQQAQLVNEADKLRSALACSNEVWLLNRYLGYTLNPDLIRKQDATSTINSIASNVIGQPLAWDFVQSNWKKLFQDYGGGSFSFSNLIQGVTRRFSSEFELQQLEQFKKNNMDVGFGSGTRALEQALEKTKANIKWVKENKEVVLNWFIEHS
How it was run: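 Porcine kidney microsomal aminopeptidase (CD13) is added to test compound at various concentrations. After 5 min, L-leucine-p-nitroanilide substrate is added, and the mix is incubated at 37 °C for 30 min. Absorbance is then read at 405 nm.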

PC-3 cells [9] = assay: PC-3 cell morphology, phase-contrast light microscope; assay type: cell-based; conditions: 48 h
How it was run: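 PC-3 cells in culture flasks are exposed for 48 h to 2 or 10 μM test compound or DMSO vehicle. Cell morphology and attachment are then examined by phase-contrast light microscopy (n ≥ 2).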

MV4-11 cells [10] = assay: MV4-11 EC50 analysis / cell viability; assay type: cell-based
PC-3 cells [11] = assay: Western blot analysis in PC-3 cells; assay type: cell-based; conditions: PC-3, 24 h
How it was run: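 PC-3 cells (300,000 per well, six-well) grown 12 h, then given test compound at 1 and 2 μM for 24 h; 5 μM reference HDAC inhibitor as positive control. RIPA lysates were sonicated, cleared at 4 °C, and BCA-normalised. Proteins were separated on 4–12% Bis-Tris gels in MES buffer. Primary antibodies were used at 1/1000 overnight at 4 °C, with actin as loading control. Representative of n ≥ 2 experiments.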

PC-3 cells [12] = assay: PC-3 EC50 analysis / cell viability; assay type: cell-based; conditions: 24 and 48 h
PC-3 cells [13] = assay: Cell cycle analysis in PC-3 cells; assay type: cell-based; conditions: PC-3, 24 h
How it was run: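 PC-3 cells (300,000/well) are grown 12 h, then treated with test compound at various concentrations for 24 h. Cells are harvested, PBS-washed, fixed overnight in 75% cold ethanol at 4 °C, and washed in cold PBS. They are then treated with RNase A at 37 °C for 30 min and stained with propidium iodide (50 μg/mL in PBS) for 30 min at 4 °C. DNA content is read by flow cytometry (n ≥ 2).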

MMP-2/MMP-9 = MMP-2/MMP-9 inhibitory activity; assay type: biochemical; conditions: read-out: MMP-2/MMP-9, no inhibition at concentrations up to
How it was run: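 Gelatinase (MMP-2/MMP-9) fluorogenic kit assay. Test compound is added as a 100 μM solution (before mixing), alongside a 40 μM reference MMP inhibitor. Enzyme diluted in activation buffer is added for 10–15 min, then substrate. The mix is incubated at 37 °C for 2 h, and fluorescence is read at ex 320/em 405 nm.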

[14] = clinical use; cited from earlier work

T1 sequence (Q92769 whole entry): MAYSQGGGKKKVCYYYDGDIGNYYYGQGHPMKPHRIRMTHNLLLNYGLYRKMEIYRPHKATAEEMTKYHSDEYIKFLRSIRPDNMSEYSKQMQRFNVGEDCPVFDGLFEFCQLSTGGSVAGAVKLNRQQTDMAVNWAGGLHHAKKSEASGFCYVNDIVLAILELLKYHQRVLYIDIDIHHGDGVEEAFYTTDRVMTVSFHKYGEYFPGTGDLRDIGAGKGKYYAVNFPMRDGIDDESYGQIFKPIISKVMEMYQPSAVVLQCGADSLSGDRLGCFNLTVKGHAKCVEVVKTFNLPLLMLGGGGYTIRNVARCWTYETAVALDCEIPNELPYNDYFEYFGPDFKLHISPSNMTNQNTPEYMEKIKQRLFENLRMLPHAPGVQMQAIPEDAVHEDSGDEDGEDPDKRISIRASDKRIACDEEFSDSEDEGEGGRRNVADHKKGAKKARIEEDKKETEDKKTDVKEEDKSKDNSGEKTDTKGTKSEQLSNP
T2 sequence (O15379 whole entry): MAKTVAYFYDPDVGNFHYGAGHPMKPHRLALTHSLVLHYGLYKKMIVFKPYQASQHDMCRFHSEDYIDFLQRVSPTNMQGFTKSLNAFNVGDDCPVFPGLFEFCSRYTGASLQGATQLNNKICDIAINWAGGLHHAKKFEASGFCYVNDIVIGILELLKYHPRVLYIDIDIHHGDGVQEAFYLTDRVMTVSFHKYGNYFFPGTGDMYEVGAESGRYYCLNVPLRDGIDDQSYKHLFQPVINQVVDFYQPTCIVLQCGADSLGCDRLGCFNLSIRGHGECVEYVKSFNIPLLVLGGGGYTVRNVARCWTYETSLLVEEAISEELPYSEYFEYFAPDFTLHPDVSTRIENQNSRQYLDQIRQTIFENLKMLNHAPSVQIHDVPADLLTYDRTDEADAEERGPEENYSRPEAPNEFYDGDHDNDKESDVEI
T2 sequence (Q9Y618 395-489 partner limits assumed): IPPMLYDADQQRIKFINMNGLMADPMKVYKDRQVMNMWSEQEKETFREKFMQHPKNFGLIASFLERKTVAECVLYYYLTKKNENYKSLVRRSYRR
T3 sequence (Q13547 whole entry): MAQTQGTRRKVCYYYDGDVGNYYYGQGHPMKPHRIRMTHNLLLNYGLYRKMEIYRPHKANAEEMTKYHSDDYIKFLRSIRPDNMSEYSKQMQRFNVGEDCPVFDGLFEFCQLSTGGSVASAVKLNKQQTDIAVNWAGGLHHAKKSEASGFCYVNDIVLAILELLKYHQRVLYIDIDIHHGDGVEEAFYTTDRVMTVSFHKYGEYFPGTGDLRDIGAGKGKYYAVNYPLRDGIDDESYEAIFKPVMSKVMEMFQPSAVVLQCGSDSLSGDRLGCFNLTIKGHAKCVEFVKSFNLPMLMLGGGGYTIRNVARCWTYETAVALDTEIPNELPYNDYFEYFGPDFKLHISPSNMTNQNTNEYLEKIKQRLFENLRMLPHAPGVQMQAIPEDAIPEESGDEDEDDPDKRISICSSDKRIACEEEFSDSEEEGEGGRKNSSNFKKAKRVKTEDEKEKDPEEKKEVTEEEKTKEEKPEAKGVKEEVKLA

Compound: O=C(CCCCCCC(=O)Nc1ccccc1)NO [SAHA, vorinostat, reference compound]
- Level of HDAC6 (MV4-11 cells [8]; MV4-11, 24 h): nearly absent

Compound: CC(C)C[C@H](NC(=O)[C@H](Cc1ccccc1)NC(=O)c1cnccn1)B(O)O [bortezomib, reference compound]
- Effect on p53 degradation upon hydrazide HDAC inhibitor treatment (MV4-11 cells [8]; MV4-11, 6 h treatment): blocks this degradation

Compound: NNC(=O)c1ccncc1 [isoniazid]
- Rate of hepatotoxicity [14]: 0.5–2%
- Rate of lethal hepatotoxicity [14]: 1/25000

Continued, in another order:

- Time dependence of HDAC2 inhibition (HDAC2 [1]): time-dependent inhibition
- Type of inhibition of HDAC3 (Lineweaver-Burke analysis) (HDAC3 [2]): mixed-type inhibition
- Time dependence of HDAC3 inhibition (HDAC3 [3]): time-dependent inhibition
- Time dependence of HDAC1 inhibition (HDAC1 [4]): time-dependent inhibition
- Type of inhibition of HDAC2 (Lineweaver-Burke analysis) (HDAC2 [5]): mixed-type inhibition
- Type of inhibition of HDAC1 (Lineweaver-Burke analysis) (HDAC1 [6]): competitive inhibition
Compound: COc1ccc(C(=O)N[C@@H](Cc2c[nH]c3ccccc23)C(=O)NCc2ccc(C(=O)Nc3ccccc3N)cc2)cc1 [Compound 11a, (S)-4-((3-(1H-indol-3-yl)-2-(4-methoxybenzamido)propanamido)-methyl)-N-(2-aminophenyl)benzamide, reference compound]

- Time dependence of HDAC2 inhibition (HDAC2 [1]): time-dependent inhibition
- Type of inhibition of HDAC3 (Lineweaver-Burke analysis) (HDAC3 [2]): mixed inhibition
- Time dependence of HDAC3 inhibition (HDAC3 [3]): time-dependent inhibition
- Time dependence of HDAC1 inhibition (HDAC1 [4]): time-dependent inhibition
- Type of inhibition of HDAC2 (Lineweaver-Burke analysis) (HDAC2 [5]): mixed inhibition
- Type of inhibition of HDAC1 (Lineweaver-Burke analysis) (HDAC1 [6]): mixed inhibition
Compound: CCCNNC(=O)c1ccc(CNC(=O)[C@H](Cc2c[nH]c3ccccc23)NC(=O)c2ccc(OC)cc2)cc1 [Compound 13b, (S)-N-(3-(1H-Indol-3-yl)-1-oxo-1-((4-(2-propylhydrazine-1-carbonyl)benzyl)amino)propan-2-yl)-4-methoxybenzamide]

- IC50 (APN/CD13): > 50 µM
- IC50 (MMP-2/MMP-9): > 50 µM
Compound: CCCNNC(=O)c1ccc(NC(=O)[C@H](Cc2c[nH]c3ccccc23)NC(=O)c2ccc(OC)cc2)cc1 [Compound 13e, (S)-N-(3-(1H-Indol-3-yl)-1-oxo-1-((4-(2-propylhydrazine-1-carbonyl)phenyl)amino)propan-2-yl)-4-methoxybenzamide]
- Cell cycle effect (MV4-11 cells [7]): induced G1/S and sub-G1 cell cycle arrest
- Treatment time required for HDAC6 repression (MV4-11 cells [8]; MV4-11): more than 12 h
- Time to degradation of p53 (MV4-11 cells [8]; MV4-11, 0.5 μM): ≤ 6 h
- HDAC1 level (MV4-11 cells [8]; MV4-11, 24 h): did not induce down-regulation of class I HDAC1
- Level of acetyl-tubulin (MV4-11 cells [8]; MV4-11, 24 h): increased
- Level of acetylated histone H3 (MV4-11 cells [8]; MV4-11, 24 h, 0.25-2 μM): markedly increase
- Level of acetylated histone H4 (MV4-11 cells [8]; MV4-11, 24 h, 0.25-2 μM): markedly increase
- Cleavage of pro-caspase3 / PARP (apoptosis) (MV4-11 cells [8]; MV4-11, 24 h, 1 and 2 μM): caused the cleavage of inactive pro-caspase3
- Level of HDAC6 (MV4-11 cells [8]; MV4-11, 24 h): nearly absent
- PC-3 cell morphology (PC-3 cells [9]; 2 μM): did not obviously affect cell morphology
- PC-3 cell morphology (PC-3 cells [9]; 10 μM): cells were still alive and attached to the culture flask
- Viable MV4-11 cell population over time (resorufin fluorescence) (MV4-11 cells [10]; 10 and 2 μM, 24 and 48 h): decreased with time
- MV4-11 cell death (MV4-11 cells [10]; 48 h treatment at high concentration): almost all MV4-11 cells were dead
- MV4-11 antiproliferative activity, times higher than 13b (MV4-11 cells [10]; vs 13b): 4.1 times
- HDAC1 level (PC-3 cells [11]): did not induce down-regulation of class I HDAC1
- Cleavage of pro-caspase3 / PARP (apoptosis) (PC-3 cells [11]; 1 and 2 μM): no observed cleavage of pro-caspase3 or PARP
- HDAC6 level and acetylated tubulin level (PC-3 cells [11]; 1 and 2 μM): did not induce down-regulation of HDAC6 nor increase the level of acetylated tubulin
- Viable PC-3 cell population over time (resorufin fluorescence) (PC-3 cells [12]; 2 μM): slightly increased
- Viable PC-3 cell population over time (resorufin fluorescence) (PC-3 cells [12]; 10 μM): remained unchanged
- Cell cycle effect (PC-3 cells [13]): triggered G2/M arrest

From PMC5908721 (Journal of medicinal chemistry, 2018)
